Assay results pooled from the literature.
Each line is one published result; the experiments were not run side by side.
Target: Phosphatidylinositol 4,5-bisphosphate 3-kinase catalytic subunit delta isoform (PIK3CD, Homo sapiens, UniProt O00329)
One construct used (O00329 1-1044): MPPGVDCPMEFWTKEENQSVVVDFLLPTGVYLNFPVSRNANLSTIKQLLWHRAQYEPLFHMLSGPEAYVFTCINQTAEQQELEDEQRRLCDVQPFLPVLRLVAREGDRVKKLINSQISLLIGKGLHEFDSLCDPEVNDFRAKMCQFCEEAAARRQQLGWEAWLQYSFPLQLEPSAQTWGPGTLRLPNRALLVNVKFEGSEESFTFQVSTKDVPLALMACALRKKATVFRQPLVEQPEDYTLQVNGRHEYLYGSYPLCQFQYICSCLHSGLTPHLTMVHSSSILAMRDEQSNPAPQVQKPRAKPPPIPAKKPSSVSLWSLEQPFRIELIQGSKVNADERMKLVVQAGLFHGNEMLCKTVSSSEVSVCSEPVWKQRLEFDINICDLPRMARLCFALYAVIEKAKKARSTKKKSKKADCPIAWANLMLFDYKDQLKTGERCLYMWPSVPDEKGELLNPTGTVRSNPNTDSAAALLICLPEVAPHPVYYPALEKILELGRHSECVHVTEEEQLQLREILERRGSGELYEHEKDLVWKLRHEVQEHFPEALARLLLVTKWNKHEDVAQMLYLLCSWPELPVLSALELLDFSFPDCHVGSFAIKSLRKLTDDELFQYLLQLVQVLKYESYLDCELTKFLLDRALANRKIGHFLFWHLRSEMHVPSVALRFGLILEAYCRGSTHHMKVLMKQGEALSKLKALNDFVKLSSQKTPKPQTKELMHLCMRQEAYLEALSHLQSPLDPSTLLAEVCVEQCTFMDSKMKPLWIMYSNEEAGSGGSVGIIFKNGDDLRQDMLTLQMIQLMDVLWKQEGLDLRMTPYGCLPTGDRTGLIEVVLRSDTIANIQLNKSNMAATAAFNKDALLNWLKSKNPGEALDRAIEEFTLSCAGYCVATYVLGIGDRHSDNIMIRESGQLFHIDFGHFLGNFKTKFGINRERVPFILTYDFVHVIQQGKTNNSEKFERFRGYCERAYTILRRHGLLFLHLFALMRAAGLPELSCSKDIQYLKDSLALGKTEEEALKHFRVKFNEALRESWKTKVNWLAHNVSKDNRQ

`CS(=O)(=O)Nc1cc(-c2ccc3ncnc(Nc4ccc(F)c(Cl)c4)c3c2)cnc1Cl` gave an inhibition of 90 to 100% (enzyme activity, inhibitor, FRET; 10 µM).
`CC(C)CCn1c(SCC(=O)Nc2ccccc2C(F)(F)F)nc2nccnc2c1=O` gave an inhibition of < 20% (enzyme activity, inhibitor; 10 µM).
The remaining activity of `Cc1ccc(C(=O)Nc2ccc(CN3CCN(C)CC3)c(C(F)(F)F)c2)cc1C#Cc1cnc2cccnn12` is reported as 83% (enzyme activity, inhibitor; 23.5 nM).
The remaining binding of `CC(C)(O)c1cncc(-c2nc3ccc(F)cc3n2C2CC2)c1` is reported as 100% (cell-free assay, competition with immobilised ligand; 1 µM).
The inhibition of `O=C(CSc1nc2nccnc2c(=O)n1CCc1ccccc1)Nc1ccccc1` is reported as < 20% (enzyme activity, inhibitor; 10 µM).
`CN(CCCC(F)(F)F)c1nccc(-c2cnn3ncccc23)n1` has a remaining binding of 100% (binding; 1 µM).
`Nc1ncnc2occ(-c3ccc(NC(=O)Nc4cc(C(F)(F)F)ccc4F)cc3)c12` gave a remaining signal of 69% (cell-free assay, inhibitor; 20 µM).
`CO[C@@H](C)c1c(Nc2ccc([C@@H](N(C)C(=O)C3CCS(=O)(=O)CC3)C(F)(F)F)cc2)cnc2cc(Cl)nn12` has a remaining binding of 87% (cell-free assay, competition with immobilised ligand; 1 µM).
The activity vs control of `Cc1ccc(C(=O)NCc2ccsc2)cc1C#Cc1cn(C(C)C)c2ncnc(N)c12` is reported as 98% (enzyme activity, inhibitor; 1 µM).
